The sample as a whole holds a higher share of hits than the screen did.
ABCG2 inh: inhibitors of human ABCG2 transporter, ABCB1 counter-screen; IgMXP3 cells, JC-1 efflux, flow cytometry; inhibition, % at 6.6 µM; 190,000 compounds, 0.1% hits; AID 1325;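 active means inhibition above 80%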;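 further: 0% = DMSO and 100% = nicardipine control wells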
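test system = two drug-resistant human cell lines, ABCG2 and ABCB1 | amount = 3 million cells/mL final, two lines in 1:1 ratio | reagent = JC-1 transporter substrate | doses = one concentration, 6.6 µM final | incubation = 10 min at 25 °C | signal = flow cytometric JC-1 green MFI at 530 nm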
FLuc stim CS: affects firefly luciferase, flagging false hits in luciferase stimulation screens; P08659; ATPlite luciferase biochemical, luminescence, 10 min; 0 = ATP-free wells, 1 = DMSO control; activation factor at 10 µM; 200,000 tested, under 10 active;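 active means luciferase activation factor, scaled between plate controls, of at least 2 with compound at 10 µM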
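assay system = Luciferase/luciferin detection reagent, cell-free biochemical luciferase assay | also added = ATP substrate | times = 10 min post-reagent at room temperature | measured by = luminescence from luciferase reaction | measure = luciferase activation, seen as luminescence increase over controls | benchmarks = low control with PBS replacing ATP, high control enzyme plus ATP without compound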
ABCB1 block: inhibitors of human ABCB1 transporter, ABCG2 counter-screen; P08183; CCRF-Adr cells, JC-1 efflux, flow cytometry; inhibition, % at 6.6 µM; 190,000 compounds, 0.067% hits; in the data active means inhibition above about 40%;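 further: 0% = vehicle and 100% = reference inhibitor; higher value means more JC-1 retained so stronger ABCB1 efflux block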
Target sequence (P08183 whole entry, looked up): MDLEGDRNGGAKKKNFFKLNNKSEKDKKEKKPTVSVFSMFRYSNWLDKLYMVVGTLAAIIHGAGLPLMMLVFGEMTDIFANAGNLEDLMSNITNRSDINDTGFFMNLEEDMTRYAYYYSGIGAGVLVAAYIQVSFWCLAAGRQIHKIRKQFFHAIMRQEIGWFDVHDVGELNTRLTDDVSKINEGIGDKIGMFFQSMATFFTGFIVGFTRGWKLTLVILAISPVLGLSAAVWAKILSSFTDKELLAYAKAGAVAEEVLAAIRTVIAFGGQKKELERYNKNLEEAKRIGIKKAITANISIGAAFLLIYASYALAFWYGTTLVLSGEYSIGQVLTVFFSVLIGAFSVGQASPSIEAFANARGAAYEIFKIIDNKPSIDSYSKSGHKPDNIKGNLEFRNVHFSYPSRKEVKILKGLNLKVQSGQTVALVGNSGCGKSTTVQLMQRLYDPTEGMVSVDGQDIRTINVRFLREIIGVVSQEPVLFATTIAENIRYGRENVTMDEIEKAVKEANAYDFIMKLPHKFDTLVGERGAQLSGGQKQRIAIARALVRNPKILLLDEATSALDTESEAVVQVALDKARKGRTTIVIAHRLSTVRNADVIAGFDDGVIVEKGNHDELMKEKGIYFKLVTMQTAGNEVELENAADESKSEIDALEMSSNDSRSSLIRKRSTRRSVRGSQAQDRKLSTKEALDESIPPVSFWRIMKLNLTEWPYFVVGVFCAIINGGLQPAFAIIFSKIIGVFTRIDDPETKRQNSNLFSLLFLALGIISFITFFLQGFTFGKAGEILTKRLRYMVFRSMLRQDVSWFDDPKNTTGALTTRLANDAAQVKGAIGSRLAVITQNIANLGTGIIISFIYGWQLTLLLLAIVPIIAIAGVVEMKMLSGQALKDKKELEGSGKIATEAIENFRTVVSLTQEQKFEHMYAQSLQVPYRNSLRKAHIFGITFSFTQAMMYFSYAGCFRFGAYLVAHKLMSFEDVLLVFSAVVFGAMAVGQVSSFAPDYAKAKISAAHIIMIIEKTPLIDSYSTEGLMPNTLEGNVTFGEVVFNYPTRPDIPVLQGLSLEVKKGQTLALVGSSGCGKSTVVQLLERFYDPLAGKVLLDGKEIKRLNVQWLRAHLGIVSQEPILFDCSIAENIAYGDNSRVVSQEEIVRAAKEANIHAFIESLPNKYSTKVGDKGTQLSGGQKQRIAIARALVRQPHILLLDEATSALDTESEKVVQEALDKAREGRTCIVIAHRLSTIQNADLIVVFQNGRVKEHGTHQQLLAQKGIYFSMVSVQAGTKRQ
ABCB6 inh MLPCN: inhibitors of human ABC transporter ABCB6; Q9NP58; K562-ABCB6 porphyrin accumulation, flow cytometry, 1 h; active compounds read low; fluorescence ratio to DMSO, % at 10 µM; 360,000 compounds, 0.19% hits; AID 602162;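 active means fluorescence ratio to DMSO below 75%, the collection mean minus 3 SD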;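 further: signal is porphyrin accumulated inside mitochondria; 100% equals median channel fluorescence of DMSO control wells; lower ratio means ABCB6 inhibition with less porphyrin fluorescence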
FLuc inh counter: Photinus pyralis luciferase inhibition counter-screen | ATPLite firefly luciferase biochemical luminescence, 10 min | inhibition, % at 10 µM | 200,000 compounds, 1.5% hits | AID 1006;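 active means inhibition above about 50% when tested at 10 µM, limit read from the data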
Diaphorase act: activates diaphorase or chemically reduces, flagging diaphorase assay artifacts | AID 1229 | Diaphorase/resazurin coupled assay, resorufin fluorescence, 16 min; active compounds read high; 1 = vehicle wells, 0 = NADH-free wells | 190,000 compounds, 0.005% hits | activation factor at 20 µM;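 active means diaphorase activity raised at least twofold by the compound at 20 µM; inactive means activation factor below 2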
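Material: Clostridium kluyveri diaphorase, purified enzyme; Quantity: enzyme 0.07 U/mL final; Medium: HEPES pH 7.4 buffer with MgCl2 and Tween 20; Dosing: single compound dose of 20 µM, 1% DMSO final; Schedule: 16 min reaction at room temperature; Measured by: red resorufin fluorescence at 544/590 nm excitation/emission.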
ABCB6 inh CP1: inhibitors of human ABC transporter ABCB6; shares compounds with ABCB6 inh MLPCN; AID 602430; K562-ABCB6 porphyrin accumulation, flow cytometry, 1 h; active compounds read low; 700 tested, under 10 active; ratio response (% of DMSO), % at 10 µM;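 active means repeat-averaged ratio response below 75% of DMSO, the collection mean minus 3 SD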;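 further: median porphyrin fluorescence at 575 nm with 488 nm excitation from mitochondria; lower ratio means less porphyrin signal so ABCB6 inhibition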
Active calls of the source: *; / = no result shown.

SMILES | ABCG2 inh | FLuc stim CS | ABCB1 block | ABCB6 inh MLPCN | FLuc inh counter | Diaphorase act | ABCB6 inh CP1
O=c1c(-c2ccccc2)c(O)cc(-c2ccncc2)n1-c1ccc(Cl)cc1 | 8.1 | 1 | 0.2 | 64.0* | -4.2 | 1 | 102.0
Cc1ccc(-c2cc(C(=O)N3CCOCC3)c3ccccc3n2)cc1 | 4.3 | 0.6 | 1.4 | 100.0 | 40.9 | 0.8 | /
COc1ccc(C(=O)C2CCCN(C(=O)c3cccnc3OC)C2)cc1F (centres undefined) | 1.1 | 1 | 0.5 | 101.0 | -2.5 | 1 | /
CCNC(C(=O)c1c[nH]c2c(CC)cccc12)c1ccccc1 (centres undefined) | / | / | / | 96.0 | / | / | /
CCN1CCN(C(=O)CCc2nnc3ccc(N4CCC5(CC4)OCCO5)nn23)CC1 | / | / | / | 95.0 | / | / | 102.0
CCn1nc(C(=O)O)c(=O)c2cc3c(cc21)OCO3 | 1.4 | 1 | 0.3 | 71.0* | 4.6 | 1.1 | 99.0
COC(=O)c1cc(S(=O)(=O)N2CCN(c3ccc(F)cc3)CC2)c[nH]1 | / | / | / | 46.0* | / | / | 99.0
COc1ccccc1C(=O)Nc1cc(-c2ccc(C)cc2)no1 | / | / | / | 69.0* | / | / | 97.0
COc1ccc(/C=C/C(=O)c2ccc([N+](=O)[O-])o2)cc1 | / | / | / | 105.0 | / | / | /
COc1ccc(N2C(=O)CSC2c2cccc(F)c2)cc1 (centres undefined) | / | / | / | 74.0* | / | / | 97.0
CCOCCCNC(=O)CCc1nnc2ccc(N3CCCCC3)nn12 | / | / | / | 98.0 | / | / | 100.0
COC1Cc2ccccc2N(C(N)=O)c2ccccc21 (centres undefined) | / | / | / | 94.0 | / | / | /
Cc1cccc(C(=O)N/N=C/c2ccc3c(c2)OCO3)n1 | 1.3 | 0.9 | 0.0 | 90.0 | 8.1 | 0.9 | /
O=C(/C=C/c1ccc(Cl)c([N+](=O)[O-])c1)Nc1cccnc1 | 37.1 | 1 | 0.3 | 94.0 | 2.7 | 0.9 | /
COc1cc(/C=N/NC(=O)c2ccc(F)cc2)ccc1OC(=O)c1ccco1 | 3.4 | 1 | 0.7 | 98.0 | 0.7 | 1 | /
CCn1cc([N+](=O)[O-])c(C(=O)N2N=C3/C(=C/c4cccs4)CCCC3C2c2cccs2)n1 (centres undefined) | -1.0 | 1 | 1.8 | 66.0* | -2.4 | 0.7 | 100.0
COc1cccc(CNS(=O)(=O)c2cn(C)cn2)c1 | -4.1 | 1 | -0.2 | 8.0* | 0.0 | 0.9 | 104.0
Cc1cccc(N2C(=O)NC3(CCCCC3)C2=O)c1 | 1.1 | 1.1 | 0.0 | 100.0 | -5.8 | 0.9 | /
COc1ccc(N(C(=O)C(C)C)S(=O)(=O)c2ccc(Cl)cc2)cc1 | 3.1 | 1.1 | 1.5 | 48.0* | -8.6 | 0.8 | 98.0
O=C1NC2(CCCCC2)C(=O)N1c1cccc(Cl)c1 | / | / | / | 73.0* | / | / | 100.0
CC(C)(C)c1ccc(-c2nc3cc(N)ccc3o2)cc1 | / | / | / | 100.0 | / | / | /
COc1cccc(-c2cc(C(F)(F)F)n3nc(N)nc3n2)c1 | 6.1 | 1.1 | 0.9 | 97.0 | -7.5 | 0.9 | /
COc1ccc(C(=O)C2CCCN(C(=O)c3cccs3)C2)cc1F (centres undefined) | 2.6 | 1.1 | 0.8 | 71.0* | -6.0 | 1 | 99.0
CCOC(=O)CC1(NC(=O)c2cc(COc3cccc(OC)c3)on2)CCCCC1 | / | / | / | 98.0 | / | / | /
COc1cc(S(=O)(=O)N2CCN(c3ccccc3)CC2)ccc1Cl | 5.4 | 1 | 1.0 | 94.0 | -2.1 | 0.7 | /
SMILES | ABCG2 inh | FLuc stim CS | ABCB1 block | ABCB6 inh MLPCN | FLuc inh counter | Diaphorase act | ABCB6 inh CP1
Cc1ccc(-n2c(C(C)n3nc(C)c([N+](=O)[O-])c3C)n[nH]c2=S)cc1 (centres undefined) | -5.2 | 1 | -1.4 | 61.0* | 0.4 | 0.8 | 98.0
CCN(CC)C(=O)[C@H]1C[C@H](CC(=O)NC/C=C(\C)CCC=C(C)C)C(=O)N2CCc3c([nH]c4cc(CCC(=O)N(C)C)ccc34)[C@]12C | / | / | / | 100.0 | / | / | /
Oc1ccc(/C=N/Nc2ccccc2)cc1 | -2.5 | 1 | -0.7 | 100.0 | -2.2 | 0.8 | /
Cc1cc(C(=O)Nc2ccc(Cl)cc2)c(C)n1-c1ccccc1 | / | / | / | 93.0 | / | / | /
O=C(COC(=O)c1ncc(Cl)c(Cl)c1Cl)c1ccc(Cl)s1 | 12.9 | 0.8 | 1.4 | 72.0* | 21.9 | 1 | 98.0
Cc1nc2oc3ccc(Cl)cc3c(=O)c2cc1C(=O)O | / | / | / | 102.0 | / | / | /
COc1cc(O)cc(/C=C/c2ccccc2)c1 | / | / | / | 96.0 | / | / | /
CSc1ccc(CN2C(=O)C(F)(F)Oc3c(C(C)=O)cccc32)cc1 | / | / | / | 74.0* | / | / | 101.0
